Values after ≈ are worked out from the molar mass of the structure shown. Active and inactive are the calls of the source. The rule behind the calls is not given here.
Legend:
[1] = test system: Human alphaherpesvirus 1; test: Antiviral activity against HSV-1F ATCC 733 infected in african green monkey Vero cells assessed as inhibition of virus yield at 20 ug/ml after 3 days by MTT assay; type: functional; conditions: Human alphaherpesvirus 1, ATCC 733, Vero, 72 h
[2] = test system: Human alphaherpesvirus 1; test: Antiviral activity against HSV-1F ATCC 733 infected in african green monkey Vero cells assessed as inhibition of virus induced cytopathic effect after 3 days by MTT assay; type: functional, organism-based; conditions: Human alphaherpesvirus 1, ATCC 733, Vero, 72 h
Outline: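 Vero cells seeded at 1.0 × 10^5 cells/ml, held 6 h at 37 °C, 5% CO2, then infected with virus at 0.5 MOI for 1 h. Serial compound concentrations added in triplicate, with 0.1% DMSO and acyclovir controls. MTT read after 3 days at 37 °C. % inhibition taken from test, virus-control and cell-control absorbances. EC50 is 50% inhibition of virus-induced CPE; experiment repeated three times.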

[3] = Selectivity index, ratio of CC50 for african green monkey Vero cells to EC50 for HSV-1F ATCC 733; type: toxicity, cell-based; conditions: read-out: Ratio CC50/EC50
Outline: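 SI computed as CC50/EC50. CC50 from the 2-day MTT viability assay on Vero cells; EC50 from the 3-day MTT assay of HSV-1 cytopathic effect (MOI 0.5). Both in µg/ml.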

[4] = Cytotoxicity against african green monkey Vero cells after 2 days by MTT assay; type: cell-based; conditions: chlorocebus sabaeus
Outline: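 Vero cells plated at 1.0 × 10^5 cells/ml and exposed in triplicate to a range of compound concentrations, with 0.1% DMSO as negative control. After 2 days at 37 °C, 5% CO2, MTT added for 4 h. Formazan dissolved in 0.04 N HCl/isopropanol and read at 570 nm (reference 690 nm). % viability taken against media control; CC50 in µg/ml.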

[5] = test system: Human immunodeficiency virus; test: Antiviral activity against HIV infected in human MT4 cells by MTT assay; type: functional, organism-based
[6] = test system: Human herpesvirus 2 strain G; test: Antiviral activity against HSV-2G ATCC 734 infected in african green monkey Vero cells after 2 to 3 days by plaque reduction assay; type: functional, organism-based; conditions: Human alphaherpesvirus 2, ATCC 734, Vero
Outline: (§1)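 Vero cells infected at MOI 0.5 (HSV-1 or HSV-2), with serial compound dilutions in EMEM, held 1–2 h at room temperature. Cells then washed and overlaid with methylcellulose. Plaques stained with crystal violet after 2–3 days. Acyclovir and 0.1% DMSO served as controls. EC50 (50% plaque reduction) interpolated from dose-response curves.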

[7] = test system: Human alphaherpesvirus 1; test: Antiviral activity against HSV-1F ATCC 733 infected in african green monkey Vero cells after 2 to 3 days by plaque reduction assay; type: functional, organism-based; conditions: Human alphaherpesvirus 1, ATCC 733, Vero; outline: as §1
[8] = Selectivity index, ratio of CC50 for african green monkey Vero cells to EC50 for HSV-2G ATCC 734 by plaque reduction assay; type: toxicity, cell-based; conditions: read-out: Ratio CC50/EC50
Outline: (§2)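 SI derived from the Vero CC50 (MTT) divided by the plaque-reduction EC50 against the named HSV strain (MOI 0.5, methylcellulose overlay, crystal violet count after 2–3 days).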

[9] = Selectivity index, ratio of CC50 for african green monkey Vero cells to EC50 for HSV-1F ATCC 733 by plaque reduction assay; type: toxicity, cell-based; conditions: read-out: Ratio CC50/EC50; outline: as §2

Row | Structure (SMILES) | inhibition at 20 µg/mL [1] [%] | EC50 [2] [µg/mL] | selectivity ratio [3] | CC50 at 48 h [4] [µg/mL] | Activity [5] | EC50 [6] [µg/mL] | EC50 [7] [µg/mL] | selectivity ratio [8] | selectivity ratio [9]
1 | O=C(Nc1ccccc1)c1c(N2CCCC2)cc(-c2ccccc2)oc1=O | 79 | 12.5 (≈ 34.7 µM) | 3 | 37.5 (≈ 104 µM) | inactive |  |  |  | 
2 | O=C(NCCO)c1c(N2CCCCC2)cc(-c2ccccc2)oc1=O | 89 | 7.4 (≈ 21.6 µM) | 7.1 | 52.5 (≈ 153 µM) | inactive | 14.5 (≈ 42.3 µM) | 4.1 (≈ 12 µM) | 3.6 | 12.8
3 | O=C(NCCO)c1c(N2CCCC2)cc(-c2ccc(F)cc2)oc1=O |  |  |  |  | inactive |  |  |  | 
4 | Nc1nc2c(ncn2COCCO)c(=O)[nH]1 [ACYCLOVIR] | 94 |  |  | 130 (≈ 577 µM) |  | 1.8 (≈ 7.99 µM) |  |  | 
5 | O=C(Nc1ccc(Cl)cc1)c1c(N2CCCC2)cc(-c2ccccc2)oc1=O |  |  |  |  | inactive |  |  |  | 
6 | O=C(NCCO)c1c(N2CCCCC2)cc(-c2ccc(F)cc2)oc1=O |  |  |  |  | inactive |  |  |  | 
7 | O=C(Nc1ccc(Br)cc1)c1c(N2CCCC2)cc(-c2ccccc2)oc1=O |  |  |  |  | inactive |  |  |  | 
8 | Cc1ccc(NC(=O)c2c(N3CCCC3)cc(-c3ccccc3)oc2=O)cc1 | 62 | 20.9 (≈ 55.8 µM) | 2.7 | 56.5 (≈ 151 µM) | inactive |  |  |  | 
9 | O=C(NCCO)c1c(N2CCCC2)cc(-c2ccccc2)oc1=O | 70 | 9.7 (≈ 29.5 µM) | 3.1 | 30 (≈ 91.4 µM) | inactive |  |  |  | 
10 | O=C(Nc1ccc(F)cc1)c1c(N2CCCC2)cc(-c2ccccc2)oc1=O |  |  |  |  | inactive |  |  |  | 

Reference: ChEMBL document CHEMBL2086391, “Structure based molecular design, synthesis and biological evaluation of α-pyrone analogs as anti-HSV agent” (Bioorg Med Chem Lett, 2012)
